Data set [1] can be described thus: Drug excretion in rat urine at 4 mg/kg,iv measured upto 72 hrs. Particulars: read-out: Drug excretion. It counts as ADME, organism-based.
A short description of data set [2]: Half life in female rat at 8 mg/kg,iv measured upto 24 hrs. It counts as ADME, organism-based. The following applies: in vivo.
The nature of data set [3]: Plasma protein binding in dog plasma incubated for 4 hrs. It counts as ADME, cell-free, Canis lupus familiaris. Particulars: read-out: PPB (converted).
The nature of data set [4]: Clearance in male Beagle dog at 1 mg/kg,iv measured upto 24 hrs. It counts as ADME, organism-based, Canis lupus familiaris. Particulars: in vivo. In outline: (§1)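 Beagle dogs were given a single iv infusion at 1, 2 or 4 mg/kg. Plasma parent drug and released docetaxel were followed over time. Cmax, Tmax, AUC, MRT, t1/2, CL and Vss were reported by sex and for all dogs combined.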

Data set [5] is described as follows: Toxicity in BALB/c mouse xenografted with human HCT-116 cells assessed as side effects at 10 mg/kg,iv administrated once per week for 3 weeks. It counts as organism-based. The following applies: in vivo, 504 h. In general terms: Xenograft models place foreign cells or tissue in a host animal.
A short description of data set [6]: AUC (0-infinity) in rat at 2 mg/kg,iv measured upto 24 hrs. It counts as ADME, organism-based. Details: dose 2 mg/kg, time < 24 hrs, route iv. Particulars: in vivo. Summed up: (§2)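 Single iv dose: rats 2, 4 or 8 mg/kg by intravenous injection; Beagle dogs 1, 2 or 4 mg/kg by intravenous infusion. Plasma concentration–time data were analysed by sex and pooled. Reported parameters: Cmax, Tmax, AUC0−t, AUC0−∞, MRT0−∞, t1/2, CL, Vss, given as mean ± SD.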

Data set [7] concerns 4T1. In words: Antitumor activity against mouse 4T1 cells xenografted with BALB/c mouse assessed as inhibition of tumor growth at 20 mg/kg,iv administrated once per week for 4 weeks. It counts as functional. The following applies: 4T1, 672 h. Summed up:
(§3)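 4T1 cells injected into the mammary fat pad of BALB/c mice; iv saline vehicle or 5, 10 or 20 mg/kg once weekly for 4 weeks; body weight, tumour volume, tumour weight, lung metastatic nodule count and metastasis score recorded; n = 10, mean ± SEM, ANOVA and Student's t test.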

Data set [8] deals with 4T1. In words: Antitumor activity against mouse 4T1 cells implanted in BALB/c mouse assessed as decrease in S100A8 mRNA expression in lung at 20 mg/kg,iv administrated qd for 2 days by qRT-PCR analysis. It counts as functional, organism-based. The following applies: time 2.0 day. Summed up:
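Day 19 after 4T1 implantation, mice randomised into five groups; iv vehicle or 20 mg/kg plus ip C12-iE-DAP (50 μg/mouse) and MDP (100 μg/mouse) once daily for 2 days; killed after 48 h; lung mRNA for MMP8, MMP9, PROK2, S100A8, S100A9 and IL-1β by qPCR; mean ± SEM.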

Data set [9] can be described thus: Toxicity in Beagle dog assessed as decrease in body temperature at 1 to 4 mg/kg,iv. It counts as organism-based, Canis lupus familiaris. Particulars: in vivo, dose 1-4 mg/kg.
The nature of data set [10]: Clearance in Beagle dog at 2 mg/kg,iv measured upto 24 hrs. It counts as ADME, organism-based, Canis lupus familiaris. The following applies: in vivo. In outline:
as §1

The nature of data set [11]: Drug distribution in rat kidney at 4 mg/kg,iv measured by 0.25 hrs. It counts as ADME, organism-based. Particulars: in vivo. Summed up: (§4)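 Rats received 4 mg/kg iv. Parent drug and released docetaxel were assayed in tissues and plasma from the first sampling at 0.25 h to 24 h. The lower limit of quantitation was 200 ng/g.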
Data set [12] in a line: Tmax in female rat at 2 mg/kg,iv measured upto 24 hrs. It counts as ADME, organism-based. The following applies: in vivo.
The nature of data set [13]: Drug metabolism in human hepatocytes assessed as MDA-205 metabolite formation at 20 uM incubated for 180 mins. It counts as ADME, cell-based, Hepatocyte. The following applies: 3 h.
Data set [14] relates to 4T1. In words: Antitumor activity against mouse 4T1 cells xenografted with BALB/c mouse assessed as inhibition of tumor growth at 5 mg/kg,iv administrated once per week for 4 weeks. Particulars: 4T1, 672 h. It counts as functional. In outline:
as §3

Data set [15] in a line: Half life in mouse plasma implanted with mouse 4T1 cells at 10 mg/kg,iv measured upto 72 hrs. It counts as ADME, organism-based.
The subject of data set [16] is 4T1. In words: Antitumor activity against mouse 4T1 cells implanted in BALB/c mouse assessed as decrease in serum TIMP-1 level at 10 mg/kg,iv administrated once per week for 4 weeks by ELISA. It counts as functional, organism-based. In outline: (§5)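 4T1 fat-pad model in BALB/c mice, iv 5–20 mg/kg once weekly for 4 weeks, with vehicle and naive groups; serum MMP9, TIMP-1, IL-6 and S100A9 measured by mouse ELISA kits.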
Background: ELISA stands for enzyme-linked immunosorbent assay.

A short description of data set [17]: AUC (0-infinity) in male rat at 2 mg/kg,iv measured upto 24 hrs. It counts as ADME, organism-based. Details: dose 2 mg/kg, time < 24 hrs, route iv. Particulars: in vivo. In outline:
as §2

The subject of data set [18] is 4T1. In words: Antitumor activity against mouse 4T1 cells implanted in BALB/c mouse assessed as decrease in tumor MMP2 expression level at 5 to 20 mg/kg,iv administrated once per week for 4 weeks by western blot assay. It counts as functional, organism-based. The following applies: dose 5-20 mg/kg. Summed up: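 4T1 fat-pad model in BALB/c mice, iv once weekly for 4 weeks; MMP9, MMP2 and NOD1 in spleen, lung and tumour by western blot, β-actin loading control; bands averaged over five mice per group, representative of two independent experiments.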
A general note: Immunoblotting shows a protein as a band on a membrane.

The nature of data set [19]: Drug distribution in rat liver at 4 mg/kg,iv measured by 0.25 hrs. It counts as ADME, organism-based. Particulars: in vivo. In outline:
as §4

Data set [20] in a line: Cmax in male rat at 2 mg/kg,iv measured upto 24 hrs. It counts as ADME, organism-based. More on the design: time < 24 hrs, dose 2 mg/kg, route iv. The following applies: in vivo. Summed up:
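Rats were given a single iv injection at 2, 4 or 8 mg/kg. Plasma parent drug and released docetaxel were followed over time. Cmax, Tmax, AUC, MRT, t1/2, CL and Vss were reported for males, females and all animals combined.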

Data set [21] is described as follows: Half life in mouse tumor implanted with mouse 4T1 cells at 10 mg/kg,iv measured upto 72 hrs. It counts as ADME, organism-based, Neoplasm.
Data set [22] can be described thus: AUC (0-t) in mouse plasma implanted with mouse 4T1 cells at 10 mg/kg,iv measured upto 72 hrs. It counts as ADME, organism-based. More on the design: dose 10 mg/kg, time < 72 hrs, route iv. In outline:
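4T1 tumor-bearing mice (4T1 cells implanted in the mammary fat pad) received a single iv dose of 10 mg/kg. Plasma and tumor tissue were sampled up to 72 h, with n = 6. Levels of parent and of released docetaxel were measured. AUC came from noncompartmental analysis, reported as mean ± SD.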

For data set [23], the system named is 4T1. In words: Antitumor activity against mouse 4T1 cells implanted in BALB/c mouse assessed as decrease in serum IL-6 level at 20 mg/kg,iv administrated once per week for 4 weeks by ELISA. It counts as functional, organism-based. In outline:
as §5

Data set [24] relates to 4T1. In words: Antitumor activity against mouse 4T1 cells implanted in BALB/c mouse assessed as decrease in lung MMP2 expression level at 5.7 mg/kg,iv administrated once per week for 4 weeks in presence of MDA-205 by western blot assay. It counts as functional, organism-based. In outline: (§6)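 4T1 cells injected into mammary fat pads of BALB/c mice. Saline vehicle or test article given iv once weekly for 4 weeks. Spleen, lung and tumor lysates immunoblotted for MMP2/MMP9 with β-actin as loading control. Bands averaged over five mice per group, representative of two independent experiments.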

The next data set in a line: in vivo. The following applies: mouse, plasma, iv, 5.7 mg/kg.
Data set [25] has as its system 4T1. In words: Antitumor activity against mouse 4T1 cells implanted in BALB/c mouse assessed as decrease in tumor MMP2 expression level at 5.7 mg/kg,iv administrated once per week for 4 weeks by western blot assay. It counts as functional, organism-based. In outline:
as §6

Data set [26] relates to 4T1. In words: Antitumor activity against mouse 4T1 cells xenografted with BALB/c mouse assessed as reduction lung metastatic nodules at 5.7 mg/kg,iv in presence of compound 6 administrated once per week for 4 weeks. It counts as functional, organism-based. Summed up: (§7)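 4T1 cells injected into mammary fat pads of BALB/c mice. Dosing iv once per week for 4 weeks, saline vehicle; single-agent arms were given alone or with the peptide component (5b or 6). Endpoints were body weight, tumour volume, tumour weight, lung metastatic nodule count and lung metastasis score. Mean ± SEM, n = 10; ANOVA and Student's t test.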

Data set [27] concerns 4T1. In words: Antitumor activity against mouse 4T1 cells xenografted with BALB/c mouse assessed as reduction lung metastatic nodules at 5.7 mg/kg,iv administrated once per week for 4 weeks. It counts as functional, organism-based. Summed up: as §7

The record followed here is ChEMBL document CHEMBL5252546, “Salutaxel, a Conjugate of Docetaxel and a Muramyl Dipeptide (MDP) Analogue, Acts as Multifunctional Prodrug That Inhibits Tumor Growth and Metastasis” (J Med Chem, 2018).

Calls of active or inactive are those of the source.

The half-life is the time needed for the level to fall by half in the phase considered. Read a low half-life as fast loss. The clearance is the rate of elimination divided by the concentration. A high value points to a high capacity for elimination. The term AUC(0-inf) denotes the area under the concentration-time curve extrapolated to infinity. High values mean more exposure, low ones less exposure. Broadly, the inhibition in vivo is the change of the read-out against control, counted positive when it falls. The Tmax is the time at which the peak concentration occurs. As a reminder, the Cmax is the highest concentration seen after dosing. As a reminder, the AUC(0-t) is exposure summed from dosing to a finite time, without extrapolation to infinity.

Turning to `CC(=O)O[C@@]12CO[C@@H]1C[C@H](O)[C@@]1(C)C(=O)[C@H](O)C3=C(C)[C@@H](OC(=O)[C@H](OC(=O)CCC(=O)NCCCC[C@H](NC(=O)CC[C@@H](NC(=O)[C@H](C)NC(=O)/C=C/c4ccc(F)cc4Cl)C(N)=O)C(=O)O)[C@@H](NC(=O)OC(C)(C)C)c4ccccc4)C[C@@](O)([C@@H](OC(=O)c4ccccc4)[C@H]21)C3(C)C`, the dose excreted at 72 h in data set [1] is 9.38%. For the same compound, the half-life in [2] was 15.2 min; in data set [15], 41.4 min; in [21] it was 93.6 min. The fraction unbound at 4 h in data set [3] is 0.003. For the same compound, the results for the clearance in [4] and in data set [10] were 11.7 mL/min/kg and 6.08 mL/min/kg, respectively. The Activity entry in data set [5] was “Non-Toxic”; in data set [9], “Toxic”. In addition, the AUC(0-inf) in [6] was 5230 ng·h/mL; in data set [17], 6120 ng·h/mL. Also, the inhibition in vivo at 20 mg/kg in the data set on 4T1 [7] worked out at 57.2%. The result with 4T1 [8], in the data set with 4T1 [16] and in the data set with 4T1 [23] was Active. The Drug uptake result in data set [11] and in data set [19] was “Active” throughout. Further, in [12], the Tmax came out at 4.98 min. Besides, in data set [13], the Drug metabolism result is given as “Metabolite_Detected”. Also, the inhibition in vivo at 5 mg/kg in the data set on 4T1 [14] worked out at 12%. The outcome with 4T1 [18] was inactive. Also, the Cmax in data set [20] is 15800 ng/mL. For the same compound, the AUC(0-t) at 72 h in data set [22] is 3.33 µM·h.
For `CC(=O)O[C@@]12CO[C@@H]1C[C@H](O)[C@@]1(C)C(=O)[C@H](O)C3=C(C)[C@@H](OC(=O)[C@H](O)[C@@H](NC(=O)OC(C)(C)C)c4ccccc4)C[C@@](O)([C@@H](OC(=O)c4ccccc4)[C@H]21)C3(C)C` [DOCETAXEL ANHYDROUS], the outcome in the data set with 4T1 [24], with 4T1 [25], in the data set with 4T1 [26] and in the data set with 4T1 [27] was inactive. Also, in “in vivo”, the AUC(0-t) at 72 h stood at 2.24 µM·h.
